Legend:
[1] = test system: kin-src binding to plasma membranes (src receptor); assay: Competition of kin-src membrane binding by peptides or polypeptides; set-up: species or system vole
Method in brief: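 [35S]methionine-labelled chimera translated in rabbit reticulocyte lysate (90 min, 30°C; Triton X-100 0.075% final), then incubated 30 min at 20°C with 1T cell P100 membranes with increasing myristylated peptide. Also tested: 8-mer at 92 µM, 15-mer at 58 µM, or in vitro translated competitor polypeptide. Pellets at 100,000 g; gel slices counted. Pellet without membranes subtracted; untreated membranes set to 100%.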

[2] = test system: pp60v-src binding to plasma membranes (src receptor); conditions: previous experiments; ref Resh, 1989; cited from earlier work
[3] = test system: pp60v-src binding to plasma membranes (src receptor); assay: Competition of pp60v-src membrane binding by peptides or polypeptides; set-up: species or system vole
Method in brief: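 1T cell P100 membranes incubated with [35S]methionine-labelled, reticulocyte-lysate-translated protein plus increasing myristylated N-terminal peptides, including Lys→Asn or Arg variants. Nonmyristylated peptide served as control. Incubation 30 min at 20°C, then ultracentrifugation at 100,000 g. Gel slices counted by scintillation. Pellet without membranes subtracted; binding to untreated membranes normalised to 100%.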

[4] = test system: del 15-263 binding to vole cell membranes (P100); assay: Competition of del 15-263 membrane binding by MGYsrc peptide
Method in brief: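 In vitro translated [35S]methionine-labelled deletion mutant (rabbit reticulocyte lysate) incubated with vole P100 membranes with increasing myristylated src peptide. Binding quantitated by gel slice scintillation counting, pellet without membranes subtracted, untreated membranes set to 100%. In parallel, membranes were incubated 15 min at 20°C with 4 × 10^5 c.p.m. 125I-peptide, then 15 min with BS3 crosslinker, in the presence of increasing unlabelled peptide. After 100,000 g reisolation, SDS gel, and gamma counting of the excised band.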

[5] = test system: plasma membrane-enriched fractions (P100) from vole cells; membrane-bound src receptor; assay: In vitro membrane binding of in vitro translated src proteins; conditions: for decrease in membrane-binding capacity versus wild type: P100 membranes from normal vole cells, average of three experiments, Fig. 5
NIH3T3 cells [6] = assay: Subcellular fractionation and immunofluorescence of G418-resistant NIH3T3 clones; type: cell-based; conditions: for Percent association with cell fraction P1 / Percent association with cell fraction P100: percentage of total src kinase activity; for Percent association with cell fraction P1: 1,000-g pellet; for Percent association with cell fraction P100: 100,000-g pellet
Method in brief: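 G418-resistant NIH3T3 clones (retroviral transfer) labelled 1 h with 50 µCi/ml [35S]methionine. Cells lysed by hypotonic Dounce homogenisation and spun into a 1,000 g pellet (P1), a 100,000 g pellet (P100) and S100. Fractions adjusted to kinase buffer, immunoprecipitated with anti-p60 serum, and subjected to in vitro kinase assay. Analysed by SDS-PAGE and scintillation counting; each fraction given as percent of total kinase activity.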

NIH3T3 cells [7] = assay: Transformation: morphology and growth in soft agar; type: cell-based
Method in brief: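 NIH3T3 cells transduced with PLJ retroviral vector carrying src or chimera, or with vector alone. G418-resistant clones expanded, then morphology examined by phase-contrast microscopy. Growth in soft agar scored +/− per clone.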

myristyl transferase = assay: Efficiency of myristylation on translation in reticulocyte lysate; type: biochemical; conditions: rabbit reticulocyte lysate; densitometry; normalized to pp60v-src = 1; Table II
Method in brief: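 Constructs translated in rabbit reticulocyte lysate for 90 min at 30°C, with either 0.4 µCi/µl [35S]methionine or 0.7 µCi/µl [3H]myristic acid. Products resolved by SDS gel; myristate-to-methionine incorporation ratio expressed relative to wild-type.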

[8] = peptide at 340 μM, 1T cell P100 membranes, Fig. 2

Substance: GNAAAAKKY [8 mer]
- inhibition of membrane binding of kin-src ([1]; peptide at 92 μM): 35%
- inhibition of pp60v-src binding [2]: failed to detect inhibition

Substance: GQ1WTTPLY [myristylated gag peptide, reference compound]
- effect on the binding of kin-src ([1]; data not shown): did not have a significant effect

Substance: GSSKSKPKDPSY [GYsrc]
- inhibition of pp60v-src membrane binding [3, 8]: 10-20%
- inhibition of kin-src membrane binding [1, 8]: 10-20%

Substance: GSSKSKPKDPSY [MGYsrc]
- maximum inhibition of pp60v-src binding ([3]; competition never complete, on average, Figs. 2 and 4): 50-60%
- kin-src polypeptide released from the membrane by MGYsrc ([1]; from the shape of the binding curve in Fig. 2): ~75%
- inhibition of binding of the del 15-263 polypeptide ([4]; increasing MGYsrc, vole cell P100 membranes, Fig. 6): 80-90%
- Ki ([4]; read-out: Ki for membrane binding of del 15-263, vole P100 membranes, Fig. 7): 35 µM

Substance: pp60v-src: protein product of the v-src gene of Rous sarcoma virus; NH2 terminus M G S S K S K P K D P S Q R
- ratio of src protein in the pellet fraction +Mbs/-Mbs ([5]; 1T membranes (P100), 30 min at 20°C, average of four experiments, Fig. 1): 3.2
- competition of radiolabeled kin-src binding by polypeptide ([1]; equimolar or submolar concentrations of in vitro translated polypeptide, data not shown): readily com- peted
- Percent association with cell fraction P1 (NIH3T3 cells [6]; clone 1): 43%
- Percent association with cell fraction P100 (NIH3T3 cells [6]; clone 1): 47%
- Percent association with cell fraction P1 (NIH3T3 cells [6]; clone 2): 32%
- Percent association with cell fraction P100 (NIH3T3 cells [6]; clone 2): 61%
- Percent association with cell fraction P1 (NIH3T3 cells [6]; clone 3): 17%
- Percent association with cell fraction P100 (NIH3T3 cells [6]; clone 3): 67%
- Percent association with cell fraction P1 (NIH3T3 cells [6]; clone 4): 34%
- Percent association with cell fraction P100 (NIH3T3 cells [6]; clone 4): 57%
- polypeptide membrane associated in vivo (NIH3T3 cells [6]; hypotonic lysis and differential centrifugation, Table III): 80-90%
- subcellular localization in vivo (NIH3T3 cells [6]; indirect immunofluorescence and cellular fractionation): punctate membrane staining
- morphology of expressing cells (NIH3T3 cells [7]; G418-resistant clonal populations, phase contrast, Fig. 3): fully transformed
- growth in soft agar (NIH3T3 cells [7]; G418-resistant clones, Table III prints + for all four clones of each): capable of growth in soft agar

Substance: v-src N5+9: mutant of v-src in which both lysines 5 and 9 were converted to asparagine
- decrease in membrane-binding capacity versus wild type [5]: ~ 60%
- Relative incorporation [3H]myristate/[35S]methionine (myristyl transferase): 0.93

Substance: v-src N5: mutant of v-src in which lysine 5 has been converted to asparagine
- decrease in membrane-binding capacity versus wild type [5]: 30%
- Relative incorporation [3H]myristate/[35S]methionine (myristyl transferase): 0.99

Substance: v-src N9: mutant of v-src in which lysine 9 has been converted to asparagine
- decrease in membrane-binding capacity versus wild type [5]: 45%
- Relative incorporation [3H]myristate/[35S]methionine (myristyl transferase): 0.98
